Tests used:
Type in all cases: functional
Rattus norvegicus [1] = assay: % Inhibition of angiotensin-I induced pressor response in normotensive rats after peroral dosing of 0.5 umol/kg; conditions: po
How it was run: (§1)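 Conscious, unrestrained catheterized male Sprague–Dawley rats (225–275 g) had direct aortic pressure recording. Baseline pressor responses were taken to AI (310 ng/kg iv) and AII (100 ng/kg iv). Compound was given orally in water, 5% NaHCO3 or 1% agar suspension. AI and AII responses were then tracked up to 280 min. Maximum % inhibition is the mean response of four animals per dose.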

Rattus norvegicus [2] = assay: % Inhibition of angiotensin-I induced pressor response in normotensive rats after intravenous dosing of 0.15 umol/kg
How it was run: (§2)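 Conscious, unrestrained male Sprague–Dawley rats (225–275 g) with indwelling aortic and vena caval catheters, allowed at least 2 weeks of recovery. Aortic pressure recorded directly. Baseline pressor responses to AI (310 ng/kg iv) and AII (100 ng/kg iv) were taken first. Compound was given iv in 0.1 mL water or 5% NaHCO3, and responses were followed for up to 70 min. Maximum % inhibition is the mean of four animals per dose.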

Rattus norvegicus [3] = assay: % Inhibition of angiotensin-I induced pressor response in normotensive rats after intravenous dosing of 5 umol/kg
How it was run: (§3)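 Male Sprague–Dawley rats (225–275 g) fitted with indwelling abdominal aorta and vena cava catheters, recovered at least 2 weeks, then tested conscious and unrestrained. Aortic pressure was recorded directly. Pressor responses to AI (310 ng/kg iv) and AII (100 ng/kg iv) were taken before dosing. Compound was given iv in water or 5% NaHCO3, and responses were followed up to 70 min. Maximum % inhibition is the mean of four animals per dose.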

Rattus norvegicus [4] = assay: % Inhibition of angiotensin-I induced pressor response in normotensive rats after peroral dosing of 1.5 umol/kg; conditions: po; how it was run: as §1
Rattus norvegicus [5] = assay: % Inhibition of angiotensin-I induced pressor response in normotensive rats after peroral dosing of 15 umol/kg; conditions: po; how it was run: as §1
Rattus norvegicus [6] = assay: % Inhibition of angiotensin-I induced pressor response in normotensive rats after peroral dosing of 50 umol/kg; conditions: po; how it was run: as §1
Rattus norvegicus [7] = assay: % Inhibition of angiotensin-I induced pressor response in normotensive rats after peroral dosing of 5 umol/kg; conditions: po; how it was run: as §1
Rattus norvegicus [8] = assay: % Inhibition of angiotensin-I induced pressor response in normotensive rats after intravenous dosing of 0.5 umol/kg; how it was run: as §2
Rattus norvegicus [9] = assay: % Inhibition of angiotensin-I induced pressor response in normotensive rats after intravenous dosing of 0.05 umol/kg; how it was run: as §3
Rattus norvegicus [10] = assay: % Inhibition of angiotensin-I induced pressor response in normotensive rats after intravenous dosing of 1.5 umol/kg; how it was run: as §2
Rattus norvegicus [11] = assay: % Inhibition of angiotensin-I induced pressor response in normotensive rats after peroral dosing of 0.15 umol/kg; conditions: po; how it was run: as §1

Row | Compound | inhibition in vivo at 0.5 µmol/kg (Rattus norvegicus [1]) [%] | inhibition in vivo at 0.15 µmol/kg (Rattus norvegicus [2]) [%] | inhibition in vivo at 5 µmol/kg (Rattus norvegicus [3]) [%] | inhibition in vivo at 1.5 µmol/kg (Rattus norvegicus [4]) [%] | inhibition in vivo at 15 µmol/kg (Rattus norvegicus [5]) [%] | inhibition in vivo at 50 µmol/kg (Rattus norvegicus [6]) [%] | inhibition in vivo at 5 µmol/kg (Rattus norvegicus [7]) [%] | inhibition in vivo at 0.5 µmol/kg (Rattus norvegicus [8]) [%] | inhibition in vivo at 0.05 µmol/kg (Rattus norvegicus [9]) [%] | inhibition in vivo at 1.5 µmol/kg (Rattus norvegicus [10]) [%] | inhibition in vivo at 0.15 µmol/kg (Rattus norvegicus [11]) [%]
1 | C[C@H](CS)C(=O)N1CCC[C@H]1C(=O)O [CAPTOPRIL] | 42 | 66 | 93 | 61 | 78 | 93 | 79 | 87 | 18 | 91 | –
2 | CCOC(=O)[C@H](CCc1ccccc1)N[C@@H](C)C(=O)N1CC2(C[C@H]1C(=O)O)SCCS2 | 41 | – | – | 87 | – | – | – | – | – | – | 15

Reference: ChEMBL document CHEMBL1124128, “Angiotensin-converting enzyme inhibitors. Mercaptan, carboxyalkyl dipeptide, and phosphinic acid inhibitors incorporating 4-substituted prolines” (J Med Chem, 1988)
